procasp7 counter: counter-screen: procaspase-7 (human) activation; recombinant procaspase-7, Ac-DEVD-pNA absorbance 405 nm; D23A/D198A/D206A triple mutant, cannot self-cleave; scale: DMSO 0, 5 µM enzyme 100; activation, % at 8.5 µM; 330,000 compounds, 0.093% hits; AID 463210;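 active = percent activation above the screen-wide mean plus 3 SD, cut at about 25% in these data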
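System: Uncleavable procaspase-7 mutant enzyme; Amount: 2 µM procaspase-7 mutant as dispensed; Schedule: 1 h compound preincubation, 2 h substrate cleavage, 25 °C; Measured by: 405 nm absorbance of p-nitroaniline; Evaluation: percent activation from buffer-corrected 0–120 min absorbance change; Control set: low DMSO alone, high DMSO plus 5 µM PC-7.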
Neddyl block: blocks human cullin neddylation; 360,000 compounds, 0.58% hits; AID 651699; TR-FRET cullin neddylation, biochemical; calls only at 25 µM; P61081+Q13564; in the data active = inhibition above about 36%
PolyA inhibitor: blocks polyadenylation in yeast reporter cells; activity score, % at 12 µM; S. cerevisiae SKY197-pL101 polyadenylation reporter, beta-gal luminescence; efflux-impaired pdr1/pdr3 knockout yeast; score 100 = 6 SD above DMSO; 300,000 compounds, 0.02% hits;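 active = lowest replicate activity score at least 50, where 100 means six control SD above control mean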;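 note: yeast exposed to compound for 9 h at 30 °C; higher score means more reporter readthrough which indicates perturbed polyadenylation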
VIM-2 inh: blocks Pseudomonas aeruginosa VIM-2 metallo-beta-lactamase; purified VIM-2, nitrocefin hydrolysis, epi-absorbance fluorescence; inhibition, % at 5.6 µM; 290,000 compounds, 0.89% hits; AID 1527;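 active = inhibition above the mean of all tested compounds plus 3 SD, cutoff set per screening run, cut at about 7.5% in these data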;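 note: red hydrolysis product quenches plate fluorescence so inhibitors raise well fluorescence; 0% = enzyme with DMSO and 100% = DMSO without enzyme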
IMP-1 inh-1: blocks Pseudomonas aeruginosa IMP-1 metallo-beta-lactamase | purified IMP-1, nitrocefin hydrolysis, epi-absorbance fluorescence | inhibition, % at 5.6 µM | 290,000 compounds, 0.45% hits | AID 1556;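 active = inhibition above the mean plus 3 SD of all compounds in the same screening run, cut at about 4.5% in these data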;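 note: 0% = IMP-1 with DMSO and 100% = DMSO wells lacking enzyme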
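system = purified recombinant IMP-1 beta-lactamase | amount = 0.2 nM IMP-1, as dispensed | medium = HEPES buffer pH 7.1 with ZnSO4 and Brij 35 | times = 25 °C, 15 min preincubation, 25 min reaction | detection = plate fluorescence quenching by hydrolysis product, ex 480/em 530 nm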
proCasp3 act: activators of human procaspase-3; P42574; recombinant procaspase-3 D3A, Ac-DEVD-pNA absorbance 405 nm; activation, % at 8.5 µM; 330,000 compounds, 0.11% hits; AID 463141;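 active = activation above the mean of all tested compounds plus 3 SD, cut at about 21% in these data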;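 note: 0% = DMSO alone and 100% = DMSO wells spiked with extra 5 µM PC-3 D3A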
Target sequence (P42574 whole entry D9A/D28A/D175A): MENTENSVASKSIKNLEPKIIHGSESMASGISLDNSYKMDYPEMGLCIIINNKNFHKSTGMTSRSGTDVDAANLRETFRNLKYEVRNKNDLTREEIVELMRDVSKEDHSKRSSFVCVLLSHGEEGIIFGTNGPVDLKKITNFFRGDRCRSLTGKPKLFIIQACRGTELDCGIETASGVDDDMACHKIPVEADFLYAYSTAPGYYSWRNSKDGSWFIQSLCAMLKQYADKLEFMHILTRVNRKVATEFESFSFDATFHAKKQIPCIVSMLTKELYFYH
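Assay system – Procaspase-3 D3A mutant, all three cleavage aspartates alanine · Controls – DMSO-only low control, 5 µM PC-3 D3A high control · Schedule – 1 h compound preincubation, 2 h substrate hydrolysis at 25 °C · Signal – 405 nm absorbance of p-nitroaniline, reads at 0 and 120 min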
IMP-1 inh-2: blocks IMP-1 metallo-beta-lactamase in VIM-2 selectivity screen; 1,300 tested, under 10 active; AID 1856; inhibition, % at 5.6 µM; purified IMP-1, nitrocefin hydrolysis, epi-absorbance fluorescence; shares compounds with VIM-2 inh; call rule not given here;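 note: 0% = enzyme with vehicle and 100% = vehicle without enzyme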
VIM-2 FRET ctr: inhibits VIM-2 in FRET assay to exclude epi-absorbance artifacts; shares compounds with VIM-2 inh; purified VIM-2, CCF2 FRET substrate hydrolysis; inhibition, % at 5.6 µM; 1,300 compounds, 23% hits;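 active = inhibition above the mean of all tested compounds plus 3 SD, cut at about 19% in these data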;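 note: 0% = VIM-2 plus DMSO and 100% = no enzyme wells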
TEM-1 inh: TEM-1 inhibition, counter-screen for VIM-2 inhibitors; shares compounds with VIM-2 inh; Purified TEM-1, nitrocefin hydrolysis, epi-absorbance fluorescence; inhibition, % at 5.6 µM; 1,300 compounds, 3% hits; AID 1866;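 active = inhibition above that campaign's mean inhibition plus 3 SD, cut at about 0.46% in these data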;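 note: 0% = TEM-1 with DMSO and 100% = TEM-1 with 100 µM potassium clavulanate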
Target sequence (P62593 whole entry, looked up): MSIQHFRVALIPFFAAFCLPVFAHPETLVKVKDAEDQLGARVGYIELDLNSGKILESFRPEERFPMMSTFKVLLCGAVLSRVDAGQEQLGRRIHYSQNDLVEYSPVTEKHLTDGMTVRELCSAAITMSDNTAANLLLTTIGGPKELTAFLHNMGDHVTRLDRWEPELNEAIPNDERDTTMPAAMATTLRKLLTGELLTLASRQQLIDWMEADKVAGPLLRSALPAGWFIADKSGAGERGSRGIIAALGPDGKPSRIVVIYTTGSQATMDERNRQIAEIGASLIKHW
VIM-2 inh conf: confirmation of P. aeruginosa VIM-2 metallo-beta-lactamase inhibitors; 1,300 compounds, 96% hits; purified VIM-2, nitrocefin hydrolysis, epi-absorbance; shares compounds with VIM-2 inh; inhibition, % at 5.6 µM;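 active = inhibition of the VIM-2 beta-lactamase enzyme above about 11% from the earlier first-round screen, limit read from the data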;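 note: 0% = VIM-2 with DMSO and 100% = buffer wells without enzyme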
The depositor's hits bear a star; i = inactive; / = no result shown. A selection: hits, their analogues and other compounds. The true share with any hit is near 1.7%.

SMILES	procasp7 counter	Neddyl block	PolyA inhibitor	VIM-2 inh	IMP-1 inh-1	proCasp3 act	IMP-1 inh-2	VIM-2 FRET ctr	TEM-1 inh	VIM-2 inh conf
Cc1c(OCC(=O)NCc2ccccn2)ccc2c3c(c(=O)oc12)CCCC3	3	i	-4	17*	-1	2	-2	-3	-18	26*
Cc1cc(OC(C)C(=O)NCCCn2ccnc2)c2c(C)cc(=O)oc2c1 (stereo unspecified)	1	/	-12	28*	-2	2	-2	-4	-3	39*
CCN(CC)CCNC1=NCCn2c1cc1cc(OC)ccc12	-4	/	-1	1	-3	-4	/	/	/	/
Cc1ccc(-c2n[nH]c(=S)n2/N=C/C=C/c2ccccc2[N+](=O)[O-])cc1	-14	i	-26	-5	-3	-13	/	/	/	/
CC(Cn1cncn1)C(=O)N1CCN(S(=O)(=O)c2ccc(Cl)cc2)CC1 (stereo unspecified)	11	i	-2	-1	-3	-1	/	/	/	/
N#Cc1nc(-c2ccco2)oc1NCCCn1ccnc1	8	/	7	26*	-4	3	-3	-6	-6	44*
O=C(NCCN1CCOCC1)C1CCN(c2ncnc3c2sc2cccc(F)c23)CC1	8	i	-11	23*	-1	2	-2	3	-7	37*
S=c1[nH]nc(-c2cccnc2)n1C1CCCCC1	2	i	8	16*	-5	-10	-3	45*	-8	26*
COc1ccc2sc(N3C(=O)CC(Cc4cccc(C)c4)C3=O)nc2c1 (stereo unspecified)	3	i	-14	-1	-1	-42	/	/	/	/
O=C(OCc1ccccc1)C1=[N+]([O-])OC(C(=O)OCc2ccccc2)C1c1c[nH]c2ccccc12 (stereo unspecified)	-9	i	/	13*	-1	-10	-2	-7	0	4
COc1ccc(OC)c(C2C(C(N)=O)=C(C)Nc3nc(-c4cccc(Cl)c4)nn32)c1 (stereo unspecified)	11	i	1	-1	-1	8	/	/	/	/
COc1ccc(CCC(=O)Nc2ccc(S(=O)(=O)Nc3nccc(C)n3)cc2)cc1	-8	i	18	-3	-2	2	/	/	/	/
COc1cc(Nc2c3ccccc3nc3ccccc23)cc(OC)c1OC	-9	i	0	5	-3	-2	/	/	/	/
CCOC(=O)C1=CCN(S(=O)(=O)c2cccc(Cl)c2)C1c1ccccc1 (stereo unspecified)	/	i	/	/	/	/	/	/	/	/
COc1ccc(-n2c(CSc3nc(C)cc(C)n3)nnc2SCC(=O)Nc2nccs2)cc1	14	i	8	1	-1	6	/	/	/	/
CCCCN(CC)CCCNC(=O)C1CCN(c2ncnc3c2sc2cccc(F)c23)CC1	0	i	2	30*	1	0	0	4	-6	38*
Cc1c(OCC(=O)NC2CC(C)(C)NC(C)(C)C2)ccc2c1oc(=O)c1ccccc12	2	/	26	27*	1	5	-1	1	-15	40*
O=C1NC(c2ccccc2)=C(c2ccc3ccccc3n2)C(c2ccc(F)cc2)N1 (stereo unspecified)	-9	i	-3	-1	-2	7	/	/	/	/
CCOC(=O)c1n[nH]n2c1nc(=O)c1ccccc12	/	/	7	0	-4	/	/	/	/	/
CN(CC(=O)Nc1ccc(Cl)c(Cl)c1)Cc1nnc(-c2ccc(F)cc2)o1	-2	i	1	-3	-2	5	/	/	/	/
COc1ccccc1N1CCN(Cc2cc(Br)c(O)c3ncccc23)CC1	-28	i	3	24*	-4	-34	-3	2	-6	7
CC1CCCCN1CCNC(=O)c1cc2c(=O)n(C)c3ccccc3c2n1C (stereo unspecified)	5	i	-6	20*	-4	0	-2	4	-7	31*
CCOc1ccc(/C=N/NC(=O)c2cc3c(OC)cc(OC)cc3[nH]2)cc1OC	3	/	15	-1	-1	8	/	/	/	/
COc1ccc(-c2cc(=O)oc3c(O)c(O)ccc23)cc1	-15	i	-8	13*	-6	-7	-5	0	-2	18*
CCCCC(=O)Nc1cc(-c2nc3ncccc3o2)ccc1C	10	i	-3	0	-2	-5	/	/	/	/
SMILES	procasp7 counter	Neddyl block	PolyA inhibitor	VIM-2 inh	IMP-1 inh-1	proCasp3 act	IMP-1 inh-2	VIM-2 FRET ctr	TEM-1 inh	VIM-2 inh conf
Cc1ccc(-c2n[nH]c(=O)c3ccccc23)cc1S(=O)(=O)NCCN1CCOCC1	6	i	-3	8	-2	7	/	/	/	/
CCCc1nc2oc3c(=O)[nH]cnc3c2c2c1CCCC2	9	i	7	-2	-2	5	/	/	/	/
O=c1cc(-c2ccc(O)cc2)oc2c1ccc1ccccc12	4	/	/	/	/	-8	/	/	/	/
O=C(CSc1nnc(NC(=O)C2CC2)s1)NCc1ccccc1Cl	9	i	0	29*	-3	-10	-3	53*	-6	35*
COc1ccc(CC(=O)Nc2cccc(-c3cn4ccccc4n3)c2)cc1	0	i	-3	-1	-2	3	/	/	/	/
COc1ccc(C2=Nn3c(nnc3-c3ccncc3)SC2)cc1	6	i	-2	21*	-1	2	-3	4	-6	42*
Cc1ccc(NC(=O)COC(=O)CCC(=O)c2cccs2)cc1S(=O)(=O)N1CCOCC1	-6	i	-7	-4	-2	10	/	/	/	/
COc1ccc(/C=C/C(=O)Nc2ccc(-c3nnc4n3CCCCC4)cc2)c(OC)c1	-3	i	8	-4	-1	4	/	/	/	/
O=C(NCCCn1ccnc1)c1nn2c(C(F)(F)F)cc(-c3ccccc3)nc2c1Cl	3	i	10	27*	-3	-9	-3	-12	-4	53*
CC(Oc1ccc2c3c(c(=O)oc2c1)CCC3)C(=O)NCCCn1ccnc1 (stereo unspecified)	0	i	3	27*	-2	3	-3	-1	-6	39*
Cc1cc(NC(=O)COc2cccc([N+](=O)[O-])c2)no1	7	i	6	-1	-1	3	/	/	/	/
Cc1cc(S(=O)(=O)NCCCN2CCOCC2)c(Cl)cc1Cl	4	i	1	-1	-1	3	/	/	/	/
Cn1c(C(=O)NCCCN2CCCC2=O)cc2c(=O)n(C)c3ccccc3c21	7	i	-7	13*	-3	4	-3	-3	-6	29*
